Experiments:
Hepatitis C virus = assay: Antiviral activity against recombinant HCV genotype 2a JFH1 infected in human […] for 5 hrs measured on day 3 post infection by luciferase reporter gene assay; type: functional, organism-based, Hepacivirus hominis; settings: JFH-1, Huh-7
Summary of the method: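 Huh7.5 cells infected with JFH1-Luc virus (MOI 0.004) for 5 h at 37 °C with 3-fold serial dilutions of compound. Renilla luciferase read from lysates on day 3 postinfection to derive EC50.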

[1] = Selectivity index, ratio of CC50 for mock-infected human Huh7.5 cells to EC50 for recombinant HCV genotype 2a JFH1; design: species or system Huh-7
Summary of the method: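 Huh7.5 cells infected with JFH1-Luc virus (MOI 0.004, 5 h, 37 °C) in the presence of 3-fold serial dilutions. EC50 came from Renilla luciferase on day 3. CC50 came from MTT viability of mock-infected Huh7.5 cells treated in parallel. SI = CC50/EC50.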

[2] = Cytotoxicity against mock-infected human Huh7.5 cells assessed as reduction in cell viability incubated for 5 hrs by MTT assay; type: cell-based, Huh-7; settings: mock-infected Huh7.5 cells
Summary of the method: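 Mock-infected Huh7.5 cells run alongside the JFH1-Luc antiviral assay with 3-fold serial dilutions. Viability read by MTT assay to give CC50.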

**Q.** With `COc1ccc(N(C(=O)Cc2c[nH]c3ccccc23)C(C(=O)NC2CCCCC2)c2ccc(F)cc2)cc1` (configuration not stated) as the molecule, how does the EC50 (Hepatitis C virus) read?
**A.** 26.5 µM

**Q.** What about the “Ratio CC50/EC50” value [1] of the same molecule?
**A.** 2.4

**Q.** And the CC50 at 5 h [2]?
**A.** 63.6 µM

**Q.** Which EC50 (Hepatitis C virus) does the source give for `COc1ccc(N(C(=O)Cc2c[nH]c3ccccc23)C(C(=O)NC2CCCCC2)c2ccc([N+](=O)[O-])cc2)cc1` (configuration not stated) here?
**A.** 2.5 µM

**Q.** And the “Ratio CC50/EC50” value [1]?
**A.** 3.4

**Q.** What about the CC50 at 5 h [2] of the same molecule?
**A.** 8.5 µM

**Q.** For `CC(=O)N(c1ccc(C(C)C)cc1)C(C(=O)NC1CCCCC1)c1ccc(Cl)cc1` (configuration not stated), which EC50 (Hepatitis C virus) is on record?
**A.** 10.8 µM

**Q.** And the “Ratio CC50/EC50” value [1]?
**A.** 8.2

**Q.** And the CC50 at 5 h [2]?
**A.** 89.2 µM

**Q.** With `COc1ccc(CCN(C(=O)c2ccccc2)C(C(=O)NC2CCCCC2)c2ccc([N+](=O)[O-])cc2)cc1OC` (configuration not stated) as the molecule, how does the EC50 (Hepatitis C virus) read?
**A.** 8.9 µM

**Q.** What about the “Ratio CC50/EC50” value [1] of the same molecule?
**A.** >11.2

**Q.** And the CC50 at 5 h [2]?
**A.** > 100 µM

**Q.** With `COc1cccc(CCN(C(=O)c2ccc(Cl)nc2)C(C(=O)NC2CCCCC2)c2ccc([N+](=O)[O-])cc2)c1` (configuration not stated) as the molecule, how does the EC50 (Hepatitis C virus) read?
**A.** 7.2 µM

**Q.** And the “Ratio CC50/EC50” value [1]?
**A.** >13.8

**Q.** And the CC50 at 5 h [2]?
**A.** > 100 µM

**Q.** Which EC50 (Hepatitis C virus) does the source give for `O=C(NC1CCCCC1)C(c1ccccc1)N(C(=O)Cc1c[nH]c2ccccc12)c1ccccc1` (configuration not stated) here?
**A.** > 30.5 µM

**Q.** And the CC50 at 5 h [2]?
**A.** 30.5 µM

**Q.** Which EC50 (Hepatitis C virus) does the source give for `COc1ccc(N(C(=O)c2cccc(C)c2C)C(C(=O)NC2CCCCC2)c2ccc(O)cc2)cc1OC` (configuration not stated) here?
**A.** 11.4 µM

**Q.** What about the “Ratio CC50/EC50” value [1] of the same molecule?
**A.** 6.1

**Q.** And the CC50 at 5 h [2]?
**A.** 69.8 µM

**Q.** With `CCCCCNC(=O)C(c1ccc2c(c1)OCO2)N(C(=O)CCCC)c1ccc(OC)c(OC)c1` (configuration not stated) as the molecule, how does the EC50 (Hepatitis C virus) read?
**A.** > 32.2 µM

**Q.** What about the CC50 at 5 h [2] of the same molecule?
**A.** 32.2 µM

**Q.** With `COc1ccc([N+](=O)[O-])c(C(=O)N(CCc2ccc(OC)c(OC)c2)C(C(=O)NC2CCCCC2)c2ccc([N+](=O)[O-])cc2)c1` (configuration not stated) as the molecule, how does the EC50 (Hepatitis C virus) read?
**A.** 34.8 µM

**Q.** What about the “Ratio CC50/EC50” value [1] of the same molecule?
**A.** >2.8

**Q.** What about the CC50 at 5 h [2] of the same molecule?
**A.** > 100 µM

**Q.** What does the source list for `CC(C)c1ccc(N(C(=O)c2ccccc2)C(C(=O)NC2CCCCC2)c2ccc(Cl)cc2)cc1` (configuration not stated)?
**A.** EC50 (Hepatitis C virus): 6.7 µM; Ratio CC50/EC50 [1]: 9.6; CC50 at 5 h [2]: 64.5 µM

**Q.** Which results are given for `COc1cc(C(C(=O)NC2CCCCC2)N(C(=O)Cc2c[nH]c3ccccc23)c2ccccc2)cc(OC)c1OC` (configuration not stated)?
**A.** EC50 (Hepatitis C virus): 16.3 µM; Ratio CC50/EC50 [1]: 2.2; CC50 at 5 h [2]: 36.8 µM

**Q.** Which EC50 (Hepatitis C virus) does the source give for `COc1ccc(C(C(=O)NC2CCCCC2)N(C(=O)Cc2c[nH]c3ccccc23)c2ccccc2)cc1OC` (configuration not stated) here?
**A.** > 22.3 µM

**Q.** And the CC50 at 5 h [2]?
**A.** 22.5 µM

**Q.** Which EC50 (Hepatitis C virus) does the source give for `COc1ccc(N(C(=O)c2cc(C)ccc2C)C(C(=O)NC2CCCCC2)c2ccc([N+](=O)[O-])cc2)cc1OC` (configuration not stated) here?
**A.** 7.9 µM

**Q.** And the “Ratio CC50/EC50” value [1]?
**A.** 8.6

**Q.** What about the CC50 at 5 h [2] of the same molecule?
**A.** 68.3 µM

**Q.** What does the source list for `COc1cccc(CCC(=O)N(c2ccc(OC)c(OC)c2)C(C(=O)NC2CCCCC2)c2ccc(O)cc2)c1` (configuration not stated)?
**A.** EC50 (Hepatitis C virus): 15.5 µM; Ratio CC50/EC50 [1]: 3.3; CC50 at 5 h [2]: 51.5 µM

**Q.** With `COc1ccc(CCC(=O)N(c2ccc(Br)cc2)C(C(=O)NC2CCCCC2)c2ccc([N+](=O)[O-])cc2)cc1` (configuration not stated) as the molecule, how does the EC50 (Hepatitis C virus) read?
**A.** 6.1 µM

**Q.** And the “Ratio CC50/EC50” value [1]?
**A.** 1.6

**Q.** And the CC50 at 5 h [2]?
**A.** 9.8 µM

**Q.** For `COc1ccccc1N(C(=O)Cc1c[nH]c2ccccc12)C(C(=O)NC1CCCCC1)c1cc(OC)c(OC)c(OC)c1` (configuration not stated), which EC50 (Hepatitis C virus) is on record?
**A.** > 23.2 µM

**Q.** And the CC50 at 5 h [2]?
**A.** 23.2 µM

**Q.** With `NC(=O)c1ncn([C@@H]2O[C@H](CO)[C@@H](O)[C@H]2O)n1` [RIBAVIRIN] as the molecule, how does the EC50 (Hepatitis C virus) read?
**A.** 16.3 µM

**Q.** What about the “Ratio CC50/EC50” value [1] of the same molecule?
**A.** >6.1

**Q.** What about the CC50 at 5 h [2] of the same molecule?
**A.** > 100 µM

**Q.** What does the source list for `COc1ccc(N(C(=O)Cc2c[nH]c3ccccc23)C(C(=O)NC2CCCCC2)c2ccc(OC)c(OC)c2OC)cc1OC` (configuration not stated)?
**A.** EC50 (Hepatitis C virus): > 27.1 µM; CC50 at 5 h [2]: 27.1 µM

**Q.** Which results are given for `COc1ccc(CCC(=O)N(c2ccc(C(C)C)cc2)C(C(=O)NC2CCCCC2)c2ccc(Cl)cc2)cc1` (configuration not stated)?
**A.** EC50 (Hepatitis C virus): > 100 µM; CC50 at 5 h [2]: > 100 µM

**Q.** For `COc1ccc(CCC(=O)N(c2ccc(OC)c(OC)c2)C(C(=O)NC2CCCCC2)c2ccc(Cl)cc2)cc1` (configuration not stated), which EC50 (Hepatitis C virus) is on record?
**A.** 31.1 µM

**Q.** What about the “Ratio CC50/EC50” value [1] of the same molecule?
**A.** 1.8

**Q.** And the CC50 at 5 h [2]?
**A.** 57.4 µM

**Q.** Which EC50 (Hepatitis C virus) does the source give for `O=C(NC1CCCCC1)C(c1ccc(Cl)cc1)N(C(=O)Cc1c[nH]c2ccccc12)c1ccccc1` (configuration not stated) here?
**A.** 3.3 µM

**Q.** And the “Ratio CC50/EC50” value [1]?
**A.** 3.1

**Q.** And the CC50 at 5 h [2]?
**A.** 10.2 µM

From ChEMBL document CHEMBL3751796, “Structure-Based Discovery of Novel Cyclophilin A Inhibitors for the Treatment of Hepatitis C Virus Infections” (J Med Chem, 2015)
